Laboratory results: paper PMC12271353 (Scientific Reports, 2025)
Read-outs that look alike come from different tables or passages of the source.

Tests used:
S. Typhimurium TA100 = details: highest dose 250 μg/100 μL, cited from earlier work
S. Typhimurium TA98 = details: highest dose 250 μg/100 μL, ref Sharma et al.[46]; cited from earlier work
MRSA = assay: Kirby-Bauer disc diffusion; assay type: cell-based, methicillin-resistant Staphylococcus aureus; details: Staphylococcus aureus
How it was run: (§1)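 Kirby-Bauer method. Mueller Hinton agar plates were seeded with the test bacteria. Discs carrying 30 µg of test compound were placed on the surface and left to diffuse for 30 min at 4 °C. Plates were incubated at 37 °C, and inhibition zones were measured in mm.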

pBR322 plasmid DNA = assay: DNA nicking assay; assay type: biochemical; details: with Fenton's reagent; 10 µg/mL
How it was run: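 pBR322 supercoiled plasmid (2 µL of a 50 µg/100 µL stock) mixed with 10 µL Fenton's reagent (80 mM FeCl₃, 30 mM H₂O₂, 50 mM ascorbic acid) and test compound (2–10 µg/mL) in water to 20 µL. Incubated for 30 min at 37 °C, then run on 1% agarose gel. Form I, II and III percentages were derived by densitometry. Water replaced Fenton's reagent as the negative control, and rutin served as the positive control.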

VRE = assay: Kirby-Bauer disc diffusion; assay type: cell-based, Vancomycin-resistant Enterococcus; details: HFM-2P, teicoplanin 30 µg/disc
How it was run: as §1

In the case of salvianolic acid B, the Antimutagenic activity (S. Typhimurium TA100; ref Sharma et al.[46]) is given as 41.10–88.53% and the Antimutagenic activity (S. Typhimurium TA98) is given as 47.87–88.11%.
In the case of `CN[C@H](CC(C)C)C(=O)N[C@H]1C(=O)N[C@@H](CC(N)=O)C(=O)N[C@H]2C(=O)N[C@H]3C(=O)N[C@H](C(=O)N[C@H](C(=O)O)c4cc(O)cc(O)c4-c4cc3ccc4O)[C@H](O)c3ccc(c(Cl)c3)Oc3cc2cc(c3O[C@@H]2O[C@H](CO)[C@@H](O)[C@H](O)[C@H]2O[C@H]2C[C@](C)(N)[C@H](O)[C@H](C)O2)Oc2ccc(cc2Cl)[C@H]1O` [vancomycin], the zone of inhibition at 30 µg/disc (MRSA) is reported as 18 mm.
For `C[C@@H]1O[C@@H](OC[C@H]2O[C@@H](Oc3c(-c4ccc(O)c(O)c4)oc4cc(O)cc(O)c4c3=O)[C@H](O)[C@@H](O)[C@@H]2O)[C@H](O)[C@H](O)[C@H]1O` [Rutin, rutin], the “Form I (supercoiled) DNA” value (pBR322 plasmid DNA) was 54.72% and the “Form II DNA” value (pBR322 plasmid DNA) was 45.27%.
For `CC1OC(n2ccc(NC(=O)c3ccc(N)cc3)nc2=O)CCC1OC1OC(C)C(N(C)C)C(O)C1O` (stereo not shown) [plicacetin], the Antimutagenic activity (S. Typhimurium TA100; ref Devi et al.[33]) is given as 41.10–88.53%.
teicoplanin showed a Zone of inhibition (VRE) of 15 mm.
